As usually defined, the AC50 is the concentration at which the activity in the assay is half-maximal.

The values that follow come from PubChem BioAssay AID493082 (Broad Institute, 2011).

The nature of assay [1]: growth inhibition of drug-resistant Candida albicans, dose response, Alamar Blue, 48 h, dry powder (AID 493082). Particulars: C. albicans CaCi-8 + fluconazole, Alamar Blue growth, 48 h; at 26 µM (top of the series). A digest of the protocol:
(§1)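 Material: fluconazole-resistant Candida albicans strain CaCi-8. Reagent: fluconazole 8 µg/mL. Timing: 48 h compound exposure at 37 °C, 2 h dye step. Measured by: Alamar Blue fluorescence, Ex 544/Em 590 nm. Read-out basis: fungal growth, reduced fluorescence as inhibition.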
(Resazurin is reduced to fluorescent resorufin, in cell work by metabolically active cells.)

For assay [2], the system named is C. albicans CaCi-8 + fluconazole, Alamar Blue growth, 48 h. The assay is described as above. A digest of the protocol:
as §1

SMILES strings stand for the structures. Results filed as inconclusive are left out. Activity calls are given as the source filed them.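 Rule for the calls: active = compounds whose fitted half-maximal growth inhibition concentration is at most ten times the top valid dose; inconclusive = flat curve with 30 to 70% inhibition, or poor fit; inactive = the rest.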

Regarding `COC(=O)C(C)(C)n1nc(-c2ccccc2)c2ccccc21`, the activity change, negative = inhibition in assay [1] is -6.76% (inactive).
The same measure, in the same setting: next, `O=C(Cn1nc(-c2ccccc2)c2ccccc21)OC1CCC1`: -21.3% (inactive).
Take `COC(=O)Cn1nc(-c2ccc(C#N)cc2)c2ccccc21`: the AC50 in assay [2] is 20 µM.
On to `COC(=O)Cn1nc(-c2ccccc2)c2cccc(C(F)(F)F)c21`, for which the activity change, negative = inhibition in assay [1] is -12% (inactive).
In the case of `CCN(CC)C(=O)Cn1c2ccccc2c2nc3n(c(=O)c21)CCS3`, the AC50 in assay [2] was 10 µM.
On the same count and under the same terms, next, `O=C(Cn1c2ccc(F)cc2c2nc3n(c(=O)c21)CCS3)N1CCCC1`: 0.907 µM.
`O=C(Cn1c2ccccc2c2ccncc21)N1CCCCC1`: the activity change, negative = inhibition in assay [1] is -24.1% (inactive).
As for `O=C(Cn1c2ccccc2c2nc3n(c(=O)c21)CCS3)N1CCOCC1`, in assay [2], the AC50 is 7.67 µM.
On the same count and under the same terms, for `COC(=O)Cn1nc(I)c2ccccc21` the value was 18.8 µM; for `COC(=O)Cn1nc(-c2ccc(F)cc2)c2ccccc21`, 16.1 µM.
In the case of `CCN(CC)C(=O)Cn1c2ccc(F)cc2c2nc3n(c(=O)c21)CCS3`, the activity change, negative = inhibition in assay [1] is 24.6% (inactive).
For the compound `O=C(Cn1c2ccccc2c2nc3n(c(=O)c21)CCS3)N1CCCCC1`, the AC50 in assay [2] is 4.91 µM.
As to `COC(=O)Cn1nc(-c2ccccc2)c2ccc(C(F)(F)F)cc21`, in assay [1], the activity change, negative = inhibition was -34.9% (inactive).
The same measure, in the same setting: for `O=C(Cn1c2ccc(F)cc2c2nc3n(c(=O)c21)CCS3)N1CCCCCC1` the value was 3.17% (inactive); for `O=C(Cn1c2ccc(F)cc2c2nc3n(c(=O)c21)CCS3)N1CCCCC1`, 12.2% (inactive); for `O=C(O)Cn1nc(-c2ccccc2)c2ccccc21`, -8.51% (inactive).
Still for that read-out and setting: next, `CCCCn1nc(-c2ccccc2)c2ccccc21`: 19.1% (inactive).
With `O=C(Cn1c2ccccc2c2nc3n(c(=O)c21)CCS3)N1CCCC1`, the AC50 in assay [2] was 3.83 µM.
Consider `O=C1OCCC1n1nc(-c2ccccc2)c2ccccc21` (centres undefined), for which the activity change, negative = inhibition in assay [1] is -19.7% (inactive).
Turning to `COC(=O)Cn1nc(-c2cccc(F)c2)c2ccccc21`, the half-maximal activity concentration (AC50) in assay [2] is 14 µM.
The same measure, in the same setting: next, `COC(=O)Cn1nc(-c2ccccc2C)c2ccccc21`: 8.07 µM; `CC1CCN(C(=O)Cn2c3ccccc3c3nc4n(c(=O)c32)CCS4)CC1`: 2.06 µM.
Same read-out and setting: for `COC(=O)Cn1nc(-c2ccccc2)c2ccccc21` the value was 2.33 µM.
Still for that read-out and setting: for `COC(=O)Cn1c(-c2ccccc2)nc2ccccc21` the value was 16.7 µM.
